Source: ChEMBL document CHEMBL1148311, “Synthesis of novel potent dipeptidyl peptidase IV inhibitors with enhanced chemical stability: interplay between the N-terminal amino acid alkyl side chain and the cyclopropyl group of alpha-aminoacyl-l-cis-4,5-methanoprolinenitrile-based inhibitors” (J Med Chem, 2004)

Molecular target: Dipeptidyl peptidase 4 (Sus scrofa, UniProt P22411)
Sequence (P22411 whole entry): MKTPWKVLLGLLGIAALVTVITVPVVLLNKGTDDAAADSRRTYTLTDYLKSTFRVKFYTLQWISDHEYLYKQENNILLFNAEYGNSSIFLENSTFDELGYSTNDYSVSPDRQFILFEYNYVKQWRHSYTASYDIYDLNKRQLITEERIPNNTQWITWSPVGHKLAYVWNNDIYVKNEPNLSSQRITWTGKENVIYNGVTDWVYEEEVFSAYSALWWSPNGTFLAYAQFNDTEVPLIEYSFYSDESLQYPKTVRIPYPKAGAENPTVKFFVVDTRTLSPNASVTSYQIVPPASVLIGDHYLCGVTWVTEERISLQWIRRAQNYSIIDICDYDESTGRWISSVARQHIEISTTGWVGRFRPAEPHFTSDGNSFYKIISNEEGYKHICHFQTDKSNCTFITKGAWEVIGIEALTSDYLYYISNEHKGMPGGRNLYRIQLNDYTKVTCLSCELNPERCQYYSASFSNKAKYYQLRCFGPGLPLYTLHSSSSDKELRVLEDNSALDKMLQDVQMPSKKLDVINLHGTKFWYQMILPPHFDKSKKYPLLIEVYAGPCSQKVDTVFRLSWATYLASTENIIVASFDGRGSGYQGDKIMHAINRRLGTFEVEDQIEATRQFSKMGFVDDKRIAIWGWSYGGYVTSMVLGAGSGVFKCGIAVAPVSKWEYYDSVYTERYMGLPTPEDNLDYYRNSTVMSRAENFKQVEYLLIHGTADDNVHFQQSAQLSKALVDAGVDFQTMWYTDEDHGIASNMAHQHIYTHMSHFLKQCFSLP
Experiment: In vitro inhibition of porcine Dipeptidylpeptidase IV.
Work on `CC(C)[C@H](N)C(=O)N1C[C@H]2C[C@H]2C1C#N.O=C(O)C(F)(F)F` (some centres undefined) yielded a Ki of 12 nM.
Work on `CCC(C)[C@H](N)C(=O)N1C(C#N)C[C@@H]2C[C@@H]21.O=C(O)C(F)(F)F` (some centres undefined) yielded a Ki of 25 nM.
In the case of `CC1(C(N)C(=O)N2C(C#N)C[C@@H]3C[C@@H]32)CCC1` (some centres undefined), the Ki is reported as 11 nM.
`N#CC1C[C@@H]2C[C@@H]2N1C(=O)[C@@H](N)Cc1c[nH]c2ccccc12` (some centres undefined) showed a Ki of 230 nM.
`CCC(C)[C@H](N)C(=O)N1C[C@H]2C[C@H]2C1C#N.O=C(O)C(F)(F)F` (some centres undefined) showed a Ki of 15 nM.
`N#CC1C[C@@H]2C[C@@H]2N1C(=O)C1CCCCN1` (some centres undefined) gave a Ki of 10000 nM.
`CSCC[C@H](N)C(=O)N1C(C#N)C[C@@H]2C[C@@H]21` (some centres undefined) showed a Ki of 135 nM.
In the case of `CC1(C(N)C(=O)N2C(C#N)C[C@@H]3C[C@@H]32)CCCC1.O=C(O)C(F)(F)F` (some centres undefined), the Ki is reported as 7 nM.
Compound `CN[C@H](C(=O)N1C(C#N)C[C@@H]2C[C@@H]21)C(C)C` (some centres undefined) has a Ki of 1940 nM.
Work on `CC1(C(N)C(=O)N2C(C#N)C[C@@H]3C[C@@H]32)CCCCC1` (some centres undefined) yielded a Ki of 8 nM.
`N#CC1C[C@@H]2C[C@@H]2N1C(=O)[C@@H](N)Cc1ccccc1` (some centres undefined) showed a Ki of 65 nM.
Compound `CC(C)[C@H](N)C(=O)N1C(C#N)C[C@H]2C[C@H]21.O=C(O)C(F)(F)F` (some centres undefined) has a Ki of 29 nM.
In the case of `N#CC1C[C@@H]2C[C@@H]2N1C(=O)C(N)C1CCCCC1.O=C(O)C(F)(F)F` (some centres undefined), the Ki is reported as 15 nM.
In the case of `N#CC1C[C@@H]2C[C@@H]2N1C(=O)C(N)C1CCCC1` (some centres undefined), the Ki is reported as 4 nM.
`CC(C)(C)[C@H](N)C(=O)N1C(C#N)C[C@@H]2C[C@@H]21` (some centres undefined) gave a Ki of 7 nM.
With `CC(C)(C)[C@H](N)C(=O)N1C[C@H]2C[C@H]2C1C#N.O=C(O)C(F)(F)F` (some centres undefined) the Ki was 14 nM.
`CCC(C)[C@H](N)C(=O)N1CC[C@@H]2C[C@@]21C#N` (some centres undefined) showed a Ki of 7500 nM.
`CCC(C)[C@H](N)C(=O)N1C(C#N)C[C@H]2C[C@H]21` (some centres undefined) showed a Ki of 1620 nM.
In the case of `N#CC1C[C@@H]2C[C@@H]2N1C(=O)C(N)C1CCC1` (some centres undefined), the Ki is reported as 12 nM.

System: not listed separately
Experiment: Half-life in phosphate buffer at 39.5 C and pH 7.2
Type: ADME
In short: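 Aqueous solution stability of the dipeptide nitriles in phosphate buffer, pH 7.2, 39.5 °C. Reaction rate followed as disappearance of starting material by reverse-phase HPLC.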
`CC(C)[C@H](N)C(=O)N1C[C@H]2C[C@H]2C1C#N.O=C(O)C(F)(F)F` (some centres undefined) gave a half-life of 2 h.
With `CCC(C)[C@H](N)C(=O)N1C(C#N)C[C@@H]2C[C@@H]21.O=C(O)C(F)(F)F` (some centres undefined) the half-life was 22 h.
`CCC(C)[C@H](N)C(=O)N1C[C@H]2C[C@H]2C1C#N.O=C(O)C(F)(F)F` (some centres undefined) showed a half-life of 4 h.
Compound `CC1(C(N)C(=O)N2C(C#N)C[C@@H]3C[C@@H]32)CCCC1.O=C(O)C(F)(F)F` (some centres undefined) has a half-life of 24 h.
`CC(C)(C)[C@H](N)C(=O)N1CCC[C@H]1C#N.O=C(O)C(F)(F)F` gave a half-life of 27 h.
Work on `CC(C)[C@H](N)C(=O)N1C(C#N)C[C@H]2C[C@H]21.O=C(O)C(F)(F)F` (some centres undefined) yielded a half-life of 28 h.
For `CCC(C)C(N)C(=O)N1CCC[C@H]1C#N.Cl` (some centres undefined), the half-life was 5 h.
Work on `N#CC1C[C@@H]2C[C@@H]2N1C(=O)C(N)C1CCCCC1.O=C(O)C(F)(F)F` (some centres undefined) yielded a half-life of 19 h.
`CC(C)(C)[C@H](N)C(=O)N1C(C#N)C[C@@H]2C[C@@H]21` (some centres undefined) showed a half-life of 42 h.
`CC(C)(C)[C@H](N)C(=O)N1C[C@H]2C[C@H]2C1C#N.O=C(O)C(F)(F)F` (some centres undefined) showed a half-life of 4 h.
